Source: ChEMBL document CHEMBL1134088, “Fine Tuning of physico-chemical parameters to optimise a new series of novobiocin analogues” (Bioorg Med Chem Lett, 2001)
In brackets after ≈: the same amount, converted by molar mass.

How the values were obtained:
[1] = pKa value was determined; type: physicochemical
DNA gyrase = DNA gyrase (Escherichia coli, UniProt P0AES4+P0AES6); test: Inhibitory activity against Escherichia coli DNA gyrase; type: protein-complex assay
Staphylococcus aureus [2] = test: Compound was evaluated for its minimum inhibitory concentration against Staphylococcus aureus; type: functional
Outline: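 MIC by 2-fold broth microdilution, read after 24-h incubation; S. aureus strain 011HT3, no particular resistance phenotype.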

Staphylococcus aureus [3] = test: Compound was evaluated for its minimum inhibitory concentration against Staphylococcus aureus in presence of 10% serum; type: functional
Outline: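 MIC against S. aureus strain 011HT3 (no particular resistance phenotype) in medium containing serum proteins; 2-fold broth microdilution, read after 24-h incubation.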

Row | pKa [1] | IC50 (DNA gyrase) [nM] | MIC (Staphylococcus aureus [2]) [µg/mL] | MIC (Staphylococcus aureus [3]) [µg/mL] | SMILES
1 | 8 | 281 | 2.5 (≈ 4.39 µM) | 2.5 | CO[C@@H]1[C@@H](OC(=O)c2ccc(C)[nH]2)[C@@H](O)[C@H](Oc2ccc3c(N4CC(C)NC(C)C4)cc(=O)oc3c2C)OC1(C)C (some centres not stated)
2 |  | 245 | > 40 | > 40 | CO[C@@H]1[C@@H](OC(=O)c2ccc(C)[nH]2)[C@@H](O)[C@H](Oc2ccc3c(N4CC[N+](C)(C)CC4)cc(=O)oc3c2C)OC1(C)C
3 | 8.2 | 628 | 5 (≈ 8.97 µM) | 5 | CO[C@@H]1[C@@H](OC(=O)c2ccc(C)[nH]2)[C@@H](O)[C@H](Oc2ccc3c(N(C)CCN(C)C)cc(=O)oc3c2C)OC1(C)C
4 | 8.3 | 231 | 5 (≈ 9.23 µM) | 5 | CO[C@@H]1[C@@H](OC(=O)c2ccc(C)[nH]2)[C@@H](O)[C@H](Oc2ccc3c(N4CCNCC4)cc(=O)oc3c2C)OC1(C)C
5 | 5.5 | 1780 | 0.3 (≈ 0.485 µM) | 10 | CO[C@@H]1[C@@H](OC(=O)c2ccc(C)[nH]2)[C@@H](O)[C@H](Oc2ccc3c(N4CCN(c5ccccn5)CC4)cc(=O)oc3c2C)OC1(C)C
6 | 8.3 | 225 | 2.5 (≈ 4.5 µM) | 2.5 | CO[C@@H]1[C@@H](OC(=O)c2ccc(C)[nH]2)[C@@H](O)[C@H](Oc2ccc3c(N4CCNC(C)C4)cc(=O)oc3c2C)OC1(C)C (some centres not stated)
7 | 7.5 | 439 | 0.6 (≈ 1.05 µM) | 2.5 | CCN1CCN(c2cc(=O)oc3c(C)c(O[C@@H]4OC(C)(C)[C@H](OC)[C@@H](OC(=O)c5ccc(C)[nH]5)[C@H]4O)ccc23)CC1
8 | 9 | 480 | 2.5 (≈ 4.28 µM) | 2.5 | CO[C@@H]1[C@@H](OC(=O)c2ccc(C)[nH]2)[C@@H](O)[C@H](Oc2ccc3c(N4CCC(N(C)C)CC4)cc(=O)oc3c2C)OC1(C)C
9 | 7.4 | 847 | 1.2 (≈ 2.03 µM) | 20 | CO[C@@H]1[C@@H](OC(=O)c2ccc(C)[nH]2)[C@@H](O)[C@H](Oc2ccc3c(N4CCN(C)CC4)c(Cl)c(=O)oc3c2C)OC1(C)C
10 | 7.3 | 540 | 0.15 (≈ 0.27 µM) | 0.3 | CO[C@@H]1[C@@H](OC(=O)c2ccc(C)[nH]2)[C@@H](O)[C@H](Oc2ccc3c(N4CCN(C)CC4)cc(=O)oc3c2C)OC1(C)C
11 | 3.6 |  | < 0.04 | 2.5 | CO[C@@H]1[C@@H](OC(N)=O)[C@@H](O)[C@H](Oc2ccc3c(O)c(NC(=O)c4ccc(O)c(CC=C(C)C)c4)c(=O)oc3c2C)OC1(C)C [NOVOBIOCIN]
